Columns and labels:
[1] = tested on: MDA-MB-435; experiment: In vitro cytotoxicity against MDA-MB-435 (Human breast cancer) cell line.; type: functional
Procedure, shortened: (§1)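 GI50 = concentration giving 50% growth inhibition, from a screen of about 55 human cancer cell lines over a 10^-8 to 10^-4 M test range. Values come from two determinations where a population standard deviation is shown, otherwise from single determinations.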

[2] = tested on: OVCAR-3; experiment: Cytotoxicity against ovarian OVCAR-3 human cancer cell line.; type: functional; procedure, shortened: as §1
[3] = tested on: HOP-62; experiment: Cytotoxicity against lung HOP-62 human cancer cell line.; type: functional; procedure, shortened: as §1
[4] = tested on: HCT-116; experiment: Cytotoxicity against colon HCT116 human cancer cell line.; type: functional; procedure, shortened: as §1
[5] = tested on: UACC-62; experiment: In vitro cytotoxicity against UACC-62 (Human melanoma) cell line.; type: functional; procedure, shortened: as §1
[6] = target: T1, DNA topoisomerase 1 (Homo sapiens) (UniProt P11387); experiment: The activity was examined against DNA topoisomerase I mediated DNA cleavage using 3'-End-labelled 161 BP plasmid DNA; 0 indicates inactive
T1 sequence (whole entry): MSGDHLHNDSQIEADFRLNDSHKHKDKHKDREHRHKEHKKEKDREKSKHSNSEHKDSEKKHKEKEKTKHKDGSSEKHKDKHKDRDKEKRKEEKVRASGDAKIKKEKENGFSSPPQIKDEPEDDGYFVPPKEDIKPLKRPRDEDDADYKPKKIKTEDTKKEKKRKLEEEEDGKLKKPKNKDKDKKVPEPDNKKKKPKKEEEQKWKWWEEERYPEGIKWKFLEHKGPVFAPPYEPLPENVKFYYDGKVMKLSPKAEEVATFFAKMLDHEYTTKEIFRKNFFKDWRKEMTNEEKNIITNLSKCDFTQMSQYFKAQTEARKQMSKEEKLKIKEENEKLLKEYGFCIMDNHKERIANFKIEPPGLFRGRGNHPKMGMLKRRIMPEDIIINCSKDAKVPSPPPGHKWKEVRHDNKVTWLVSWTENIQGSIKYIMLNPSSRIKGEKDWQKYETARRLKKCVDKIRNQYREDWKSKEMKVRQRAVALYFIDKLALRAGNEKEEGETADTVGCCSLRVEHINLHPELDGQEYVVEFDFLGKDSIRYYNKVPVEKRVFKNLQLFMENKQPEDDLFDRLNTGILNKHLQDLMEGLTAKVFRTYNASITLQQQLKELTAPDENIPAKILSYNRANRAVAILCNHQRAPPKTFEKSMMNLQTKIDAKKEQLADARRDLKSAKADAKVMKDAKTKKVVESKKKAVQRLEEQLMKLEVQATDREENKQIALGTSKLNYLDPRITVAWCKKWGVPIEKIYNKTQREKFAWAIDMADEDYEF
Procedure, shortened: (§2)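 A 161 bp PvuII–HindIII fragment of pBluescript SK(–) was 3'-end-labeled at the HindIII site with [α-32P]dCTP by Klenow fill-in. About 50 000 dpm per reaction was incubated with top1 and drug (0.1–300 μM) at 30 °C for 30 min, then stopped with 0.5% SDS (final). Products were run on 16% polyacrylamide/7 M urea gels at 51 °C and imaged by phosphorimager.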

[7] = tested on: SN12C; experiment: In vitro cytotoxicity against SN12C (Human renal cancer) cell line.; type: functional; procedure, shortened: as §1
[8] = tested on: SF-539; experiment: Compound was tested for its cytotoxicity against CNS SF-539 Human cancer cell line; type: functional; procedure, shortened: as §1
[9] = tested on: DU-145; experiment: Compound was tested for its cytotoxicity against prostate DU-145 Human cancer cell line; type: functional; procedure, shortened: as §1
[10] = target: T1, DNA topoisomerase 1 (Homo sapiens); experiment: The activity was examined against DNA topoisomerase I mediated DNA cleavage using 3'-End-labelled 161 BP plasmid DNA. 0 indicates inactive; procedure, shortened: as §2
[11] = tested on: DU-145; experiment: Cytotoxicity against prostate DU-145 human cancer cell line.; type: functional; procedure, shortened: as §1
[12] = tested on: SF-539; experiment: Compound was tested for its cytotoxicity against CNS SF-539 Human cancer cell line
[13] = target: T1, DNA topoisomerase 1 (Homo sapiens); experiment: The activity was examined against DNA topoisomerase I mediated DNA cleavage using 3''-End-labelled 161 BP plasmid DNA; + indicates between 20 and 50% of the activity 0f 1 uM camptothecin; procedure, shortened: as §2
[14] = tested on: SF-539; experiment: Compound was tested for its cytotoxicity against CNS SF-539 cell line; type: functional; details: Homo sapiens; procedure, shortened: as §1

| SMILES | GI50 [1] [µM] | GI50 [2] [µM] | GI50 [3] [µM] | GI50 [4] [µM] | GI50 [5] [µM] | Top1 cleavage activity [6] | GI50 [7] [µM] | GI50 [8] [µM] | GI50 [9] [µM] | Top1 cleavage activity [10] | GI50 [11] [µM] | GI50 [12] [µM] | Top1 cleavage activity [13] | GI50 [14] [µM] |
| --- | --- | --- | --- | --- | --- | --- | --- | --- | --- | --- | --- | --- | --- | --- |
| Cn1c2c(c3ccccc3c1=O)C(=O)c1cc(OCc3ccccc3)c(OCc3ccccc3)cc1-2 | > 100 | > 100 | 72 | > 100 | 93 | 0 | 88 | > 100 | > 100 | – | – | – | – | – |
| COc1cc2c(c(OC)c1OC)C(=O)c1c-2n(C)c(=O)c2ccccc12 | – | > 100 | 24 | – | – | – | > 100 | – | – | 0 | > 100 | > 100 | – | – |
| O=C1c2ccccc2-c2c1c1ccccc1c(=O)n2CCCCO | > 100 | 74 | 13 | 3.2 | 4.4 | – | 7.4 | – | – | – | > 100 | – | 20-50% of the activity 0f 1 uM camptothecin | 4.6 |

Reference: ChEMBL document CHEMBL1132570, “Synthesis of cytotoxic indenoisoquinoline topoisomerase I poisons” (1999)
